Compound activity (PubChem BioAssay)
An excerpt weighted towards active compounds, which were near 1.2% of everything screened.
NPR2 activator: GC-B (human) receptor activation | HEK293-GC-B cells, CNP EC30, cGMP TR-FRET; 0% at EC30 CNP, 100% saturating CNP | P20594 | activation, % at 10 µM | 0.11% of 370,000 active;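 active means activation at 10 µM reaching about 35% in either raw or pattern-adjusted values, limit read from the data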
NPR1 activator: GC-A (human) enzyme activation. P16066. HEK293 GC-A cells, cGMP TR-FRET, EC30 ANP; 0% at EC30 ANP, 100% saturating ANP. activation, % at 10 µM. 0.14% of 370,000 active; in the data active means activation above about 40%
ARFGAP1 inh: inhibits rat ARF GTPase activating protein 1. 0.26% of 360,000 active. Q62848. inhibition, % at 16.5 µM. Arfgap1-stimulated ARF1 GTP hydrolysis, GDP FP detection. AID 651572;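 active means inhibition above a per-plate limit, mean inhibition of low control wells plus 3 SD, cut at about 25% in these data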
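Material: rat Arfgap1 GAP domain (His6, aa 1-136), purified enzyme. Also added: human ARF1(Δ1-17)-GTP substrate. Compound dosing: 16.5 µM single point, 1.26% DMSO. Timing: enzyme reaction 120 min at 25 °C after 20 min preincubation. Signal: GDP detection by fluorescence polarization. Read-out basis: percent inhibition of GAP-stimulated GDP formation, scaled between DMSO and no-Arfgap1 medians.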
core dimer inh: blocks dimerization of HCV core protein; TR-FRET GST/Flag-core106 dimerization, 1536-well; inhibition, % at 5 µM; 0.33% of 300,000 active; AID 1899;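 active means inhibition above the mean of all tested compounds plus 3 SD, set per screening campaign, cut at about 45% in these data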
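Assay system: Tagged HCV core106 pair (GST and Flag) | Buffer or medium: KF-containing HEPES buffer, pH 7.45, DTT, CHAPS, BSA | Also added: Eu donor and XL665 acceptor anti-tag antibodies | Dosing: One concentration, 5 µM, in 0.5% DMSO | Timing: 4 h at 22.5 °C | Technique: TR-FRET 671 and 617 nm emission | Repeats: Singlicate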
CTSL1 counter: counter-screen for PFM18AAP inhibitors: inhibitors of F. hepatica cathepsin L1. recombinant F. hepatica cathepsin L1, Z-Leu-Arg-MCA fluorescence. inhibition, % at 5.96 µM. 0.49% of 300,000 active. AID 1906;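 active means inhibition above the mean of all tested compounds plus 3 SD, set per screening campaign, cut at about 17% in these data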
ASAP1 inh: inhibitors of human ASAP1 ArfGAP activity | Q9ULH1 | ASAP1-stimulated ARF1 GTP hydrolysis, GDP FP detection | inhibition, % at 16.5 µM | 0.19% of 360,000 active | AID 624377; in the data active means inhibition above about 25%
Of the large screens only hits and unclear results are named; the others gave an inactive call.

O=C(N/N=C/c1ccco1)c1cccc(N2CCCC2=O)c1	none
O=c1[nH]c(CN2CCc3ccccc32)nc2scc(-c3cccs3)c12	core dimer inh 48
COc1ccccc1-c1cc(C(F)(F)F)nc(S(C)(=O)=O)n1	NPR1 activator 76.8
COc1ccc(/C=N/Nc2ncnc3c2[nH]c2ccccc23)c(OC)c1OC	none
Brc1ccc(Cn2c(-c3cncs3)nc3ccccc32)cc1	NPR1 activator 53.2
O=C(Oc1oc(-c2ccco2)nc1C=Nc1ccc(Cl)cc1)c1ccco1	NPR1 activator 44
Cc1c(C(=O)Nc2cccc(C(F)(F)F)c2)oc2ccc(S(=O)(=O)N3CCOCC3)cc12	none
NC(c1csc(Nc2nccc(C(F)(F)F)n2)n1)C1CCCCC1 (stereo not given)	NPR2 activator 50.2 (no result: core dimer inh, CTSL1 counter)
COc1ccccc1-c1cc(C(F)(F)F)nc(S(=O)(=O)CCCC(=O)Nc2cc(C)on2)n1	NPR1 activator 76.4
CSc1nnc(-c2ccccc2)n1C	none
Cc1cc(C(=O)O)ccc1NCc1ccncc1	none
CCOC(=O)c1c2c(n(Cc3ccccc3)c1C)C(=O)C(=O)c1ccccc1-2	none (no result: core dimer inh, CTSL1 counter)
CC(C)(C)OC(=O)[C@H](Cc1ccccc1)NC(=O)c1nc[nH]c1C(=O)N[C@@H](Cc1ccccc1)C(=O)OC(C)(C)C	none
c1ccc(-c2csc(Nc3ccc4c(c3)OCO4)n2)cc1	none (no result: core dimer inh, CTSL1 counter)
CCOC(=O)c1sc(N(Cc2ccccc2)C(=O)CCl)nc1C	CTSL1 counter 22.3
O=c1c2c3c(sc2n2cnnc2n1Cc1ccccc1)CN(Cc1ccccc1)CC3	core dimer inh 51.0
O=C1N=C(N2CCN(c3ccccc3)CC2)S/C1=C/c1cccs1	none
COc1ccc(C(=O)CSc2nnc(-c3n[nH]c4c3CCC4)n2N)cc1OC	NPR2 activator 43.6 (no result: ARFGAP1 inh, core dimer inh, CTSL1 counter, ASAP1 inh)
Cc1ccc(OCCOc2ccc(Cl)cc2Cl)c([N+](=O)[O-])n1	NPR1 activator 47.9
COC(=O)CSc1ncnc2c1sc1nc(N3CCOCC3)c3c(c12)CCCC3	none
Cc1cc(C)c2sc(NNC(=O)c3ccc(S(=O)(=O)N4CCc5ccccc5C4)cc3)nc2c1	core dimer inh 64.2
C#CCN1C(=O)C(O)(CC(=O)/C=C/C=C/c2ccccc2)c2ccccc21 (stereo not given)	CTSL1 counter 38.5
Cc1nnc2sc(SCC(=O)N3CCCCC3)nn2c1=O	none
O=C1CSC(c2cccnc2)N1Cc1ccc(Cl)cc1 (stereo not given)	none
O=C1Nc2ccccc2C(O)(C(=O)NCc2ccco2)N1c1ccc(Cl)c(Cl)c1 (stereo not given)	CTSL1 counter 66.2 (no result: NPR2 activator, NPR1 activator, ARFGAP1 inh, ASAP1 inh)
O=C(CSc1ccc(-c2ccco2)nn1)c1cccc([N+](=O)[O-])c1	core dimer inh 65
COC(=O)C1CSc2[nH]c(=O)sc2C1c1ccc(O)c(OC)c1 (stereo not given)	none
O=C(NC1(O)C(=O)c2ccccc2C1=O)c1ccc(C(F)(F)F)cc1	CTSL1 counter 57.3
Cc1nn(-c2ccc(N3CCCCC3)nn2)c(C)c1CCC(=O)Nc1cccc(F)c1	none
O=C(NCCCN1CCCCCC1)c1ccc2c(Cl)c3c(nc2c1)CCCC3	none
Cc1cccc2cc3c(nc12)SC(=NCC1CCCO1)N(Cc1ccco1)C3 (stereo not given)	core dimer inh 78.6 (no result: NPR2 activator, NPR1 activator, ARFGAP1 inh, ASAP1 inh)
CSc1cccc(NC(=O)OC2CCCCCCCCCCC2)c1	none
NC(=O)c1ccc(-c2ccc(Br)cc2)o1	none
Cc1ccc(-c2nc(C(=O)NCCCN3CCOCC3)cc3c2[nH]c2ccccc23)cc1	none
O=C(Cn1c(=O)n(Cc2ccco2)c(=O)c2c3c(sc21)CCCCC3)Nc1ccccc1	core dimer inh 56.2
CC(=O)Cn1c(CN2CCCC2)nc2ccccc2c1=O	none
O=C(CCN1CCC2CCC(C2)C1)c1ccccc1 (stereo not given)	NPR1 activator 53.1 (no result: core dimer inh, CTSL1 counter)
O=C(COC(=O)CNC(=O)c1ccc(Cl)cc1Cl)Nc1ccc(N2CCOCC2)cc1	CTSL1 counter 17.3
CCN(CC)C(=O)CP(=O)(c1ccccc1)c1ccccc1	none
